Measurements from different studies.
Lines come from different studies, so protocols differ.
Target: Tyrosine-protein kinase Srms (SRMS, Homo sapiens, UniProt Q9H3Y6)

| Structure (SMILES) | test | conditions | endpoint | result |
| --- | --- | --- | --- | --- |
| COc1ncccc1-c1cnn2ccc(N3CCN(C(=O)OC(C)C)CC3)nc12 | binding, competition with immobilised ligand | 1 µM | remaining binding | 78% |
| Nc1ncc(-c2nc(N3CCOCC3)nc(N3CCOCC3)n2)c(C(F)F)n1 | cell-free assay, competition with immobilised ligand | 10 µM | remaining binding | 88% |
| Cn1cncc1[C@@](O)(COc1ccc(C#N)cc1-c1ccc(OC(F)(F)F)cc1)c1ccc(C#N)cc1 | cell-free assay, competition with immobilised ligand | 1 µM | remaining binding | 100% |
| O=c1[nH]c2ccccc2n1C1CCN(Cc2ccc(-c3[nH]c4cc5ncnc5cc4nc3-c3ccccc3)cc2)CC1 | cell-free assay | 0.5 µM | remaining signal | 93.1% |
| Cn1cc(-c2cccc(N3CCc4c(sc5c4CC(C)(C)C5)C3=O)c2CO)cc(Nc2ccncn2)c1=O | enzyme activity, inhibitor | 1 µM | inhibition | -3% |
| N#CC1(c2ccccn2)CCN(Cc2cc(C(=O)O)c(=O)n3ccccc23)CC1 | cell-free assay, competition with immobilised ligand | 1 µM | remaining binding | 93% |
| Cc1nn(C)cc1-c1nc2c(N3CCN(Cc4ccc(Cl)cc4)CC3)c(Cl)cnc2[nH]1 | binding, competition with immobilised ligand | 1 µM | remaining binding | 100% |
| Cn1cc(-c2cc(F)cc(N3CCn4c(cc5c4CCCC5)C3=O)c2CO)cc(Nc2ccc(N3CCN(C4COC4)CC3)cn2)c1=O | enzyme activity, inhibitor | 0.1 µM | inhibition | 17% |
